Experimental findings from ChEMBL document CHEMBL2034911, “Carbazole alkaloids from the stems of Clausena lansium” (J Nat Prod, 2012) are described below.

Active and inactive are the calls of the source. The calls are words filed in the database; no cut-off is given here.

What all share (assay type): functional, cell-based
Assay [1] concerns PC-12. The experiment in a line: Neuroprotective activity in rat PC12 cells assessed as inhibition of SNP-induced cell death at 10 uM incubated 24 hrs post SNP-challenge for 24 hrs by MTT assay. Put shortly: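 PC12 cells were grown in DMEM with 5% FBS and 5% equine serum and seeded at 5000 cells/well for 24 h. Medium was switched to basic medium with 350 μM SNP for 24 h, with compound (DMSO stock, >1000-fold dilution) added at the same time, in triplicate. MTT was added for 4 h, formazan dissolved in DMSO, and A570 read. ANOVA with Newman–Keuls post hoc test.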

Assay [2] relates to PC-12. Briefly: Neuroprotective activity in rat PC12 cells assessed as inhibition of amyloid beta(25 to 35)-induced cell death at 10 uM incubated 48 hrs […] by MTT assay. Put shortly:
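PC12 cells were grown in DMEM with 5% FBS and 5% equine serum and seeded at 5000 cells/well for 24 h. Basic medium with 15 μM Aβ25−35 was applied for 48 h, with compound (DMSO stock, >1000-fold dilution) co-added, in triplicate. Viability was measured by MTT (4 h), formazan dissolved in DMSO, and absorbance read at 570 nm. ANOVA/Newman–Keuls.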

Assay [3] has as its system PC-12. The experiment in a line: Neuroprotective activity in rat PC12 cells assessed as inhibition of serum starvation-induced cell death after 24 hrs by MTT assay. Put shortly: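 Serum-withdrawal model: PC12 cells (5000/well) were pre-grown 24 h in DMEM with 5% FBS and 5% equine serum, then moved to plain DMEM. Compound (DMSO stock, >1000-fold dilution) was added at the same time, in triplicate, and cells were incubated 24 h at 37 °C, 5% CO2. MTT was added for 4 h, formazan dissolved in DMSO, and A570 read. ANOVA with Newman–Keuls test.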

As for `COc1c2c(cc3c1[nH]c1ccccc13)C(=O)O[C@@H]2[C@H](O)C(C)(C)O`, the outcome in the assay with PC-12 [1], in the assay with PC-12 [2] and in the assay with PC-12 [3] was inactive.

In the case of `COc1ccc2[nH]c3cc(OC)c(C=O)cc3c2c1`, the result in the assay with PC-12 [1], with PC-12 [2] and with PC-12 [3] was inactive.

Turning to `COc1c2c(cc3c1[nH]c1ccccc13)C(=O)O[C@H](C(C)(C)O)[C@H]2O`, the outcome in the assay with PC-12 [1], in the assay with PC-12 [2] and in the assay with PC-12 [3] was inactive.

As to `COc1ccc2[nH]c3c4c(c(C=O)cc3c2c1)OC(C)(C)C=C4`, the result in the assay with PC-12 [1] was Active. Also, the result with PC-12 [2] and with PC-12 [3] was inactive.

Regarding `COc1c2c(cc3c1[nH]c1ccccc13)[C@H]1O[C@@H]([C@H]2O)C(C)(C)O1`, the result in the assay with PC-12 [1], with PC-12 [2] and with PC-12 [3] was inactive.

Take `COC(=O)c1ccc2[nH]c3ccc(OC)cc3c2c1`: in the assay with PC-12 [1], the outcome was Active. Moreover, the result in the assay on PC-12 [2] and in the assay on PC-12 [3] was inactive.

As to `COc1cc2c(cc1O)[nH]c1cc(O)c(C=O)cc12`, the outcome in the assay on PC-12 [1] and with PC-12 [2] was Active. In addition, the result in the assay with PC-12 [3] was inactive.

With `COc1c2c(cc3c1[nH]c1ccccc13)[C@H]1O[C@@H](C2)C(C)(C)O1`, the result with PC-12 [1] and with PC-12 [2] was Active. Further, the outcome with PC-12 [3] was inactive.

On to `CC(C)=CCc1c(C=O)cc2c([nH]c3ccccc32)c1O`, for which the outcome with PC-12 [1] and in the assay with PC-12 [3] was inactive. Further, in the assay with PC-12 [2], the outcome was Active.

On to `COc1c2c(cc3c1[nH]c1ccccc13)C(=O)C(=C(C)C)C2`, for which the result with PC-12 [1], in the assay with PC-12 [2] and with PC-12 [3] was inactive.

Turning to `COc1cc(C=O)cc2c1[nH]c1ccccc12`, the outcome with PC-12 [1] and in the assay on PC-12 [2] was Active. Also, in the assay on PC-12 [3], the result was inactive.

For the molecule `COc1cc2c(cc1O)[nH]c1c(CC=C(C)C)c(O)c(C=O)cc12`, the outcome in the assay on PC-12 [1] and in the assay on PC-12 [3] was inactive. In the assay on PC-12 [2], the result was Active.

Consider `COc1ccc2[nH]c3c(O)cc(C=O)cc3c2c1`, for which, in the assay with PC-12 [1], the result was Active. Moreover, the outcome in the assay with PC-12 [2] and in the assay with PC-12 [3] was inactive.

For the molecule `COc1c2c(cc3c1[nH]c1ccccc13)C(=O)C[C@@H]2O`, the result in the assay on PC-12 [1], in the assay on PC-12 [2] and with PC-12 [3] was inactive.

For the molecule `O=Cc1ccc2[nH]c3ccccc3c2c1`, the outcome in the assay on PC-12 [1], with PC-12 [2] and with PC-12 [3] was inactive.

`CC(C)=CCc1c(C=O)cc(O)c2[nH]c3ccccc3c12`: the outcome in the assay on PC-12 [1], with PC-12 [2] and in the assay on PC-12 [3] was inactive.

Take `COc1ccc2[nH]c3ccc(C=O)cc3c2c1`: the outcome in the assay with PC-12 [1], in the assay on PC-12 [2] and in the assay with PC-12 [3] was inactive.
